What is called MIC is the lowest concentration found to suppress growth. The low end stands for a more susceptible organism, the high end for a less susceptible organism.

This is an account of results in ChEMBL document CHEMBL1208768, “Synthesis, selective anti-Helicobacter pylori activity, and cytotoxicity of novel N-substituted-2-oxo-2H-1-benzopyran-3-carboxamides” (Bioorg Med Chem Lett, 2010).

One data set concerns [Candida] sake. Kind of data set: Antifungal activity against Candida sake after 24 hrs by broth microdilution method. It is filed as functional. As to conditions: Fermentozyma sake. An outline of the steps: (§1)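 Candida isolates from respiratory-tract specimens, tested by NCCLS broth microdilution in Sabouraud dextrose broth. Serial compound dilutions inoculated to 10³/mL, with fungus-only and medium-only controls. Incubated 24 h at 37 °C. MIC was the lowest concentration with complete visible growth inhibition.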
(In broth dilution the organism is exposed to a series of concentrations in liquid medium.)

Data set [1] can be described thus: Solubility of the compound in DMSO at 0.0039 to 128 ug/mL. Type of data set: physicochemical.
For the next data set, the system named is Staphylococcus aureus. The data set can be described thus: Antibacterial activity against Staphylococcus aureus after 18 to 22 hrs by broth microdilution method. Type of data set: functional. An outline of the steps: (§2)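 Clinical respiratory-tract isolates from patients, subcultured for purity and identified conventionally. Broth microdilution per NCCLS in Mueller–Hinton II broth; each plate had growth controls (bacteria, no compound) and medium-only controls. Incubation 18–22 h at 35 °C. MIC taken as the lowest concentration giving complete growth inhibition by unaided eye.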

Another data set deals with Escherichia coli. The data set can be described thus: Antibacterial activity against Escherichia coli after 18 to 22 hrs by broth microdilution method. It is filed as functional. An outline of the steps: as §2
For data set [2], the system named is Staphylococcus haemolyticus. Kind of data set: Antibacterial activity against Staphylococcus haemolyticus after 18 to 22 hrs by broth microdilution method. It is filed as functional. An outline of the steps:
as §2

For another data set, the system named is Klebsiella oxytoca. Kind of data set: Antibacterial activity against Klebsiella oxytoca after 18 to 22 hrs by broth microdilution method. It is filed as functional. An outline of the steps: as §2
The subject of the next data set is Proteus vulgaris. The data set can be described thus: Antibacterial activity against Proteus vulgaris after 18 to 22 hrs by broth microdilution method. Type of data set: functional. An outline of the steps: as §2
Another data set relates to Candida albicans. The data set can be described thus: Antifungal activity against Candida albicans after 24 hrs by broth microdilution method. Type of data set: functional. In outline: as §1
The test system of a further data set is Staphylococcus hominis. The data set can be described thus: Antibacterial activity against Staphylococcus hominis after 18 to 22 hrs by broth microdilution method. Type of data set: functional. An outline of the steps:
as §2

The test system of a further data set is Enterobacter. The data set can be described thus: Antibacterial activity against Enterobacter after 18 to 22 hrs by broth microdilution method. It is filed as functional. In outline: as §2
Data set [3] concerns AGS. The data set can be described thus: Antiinflammatory activity in human AGS cells assessed as inhibition of IL-8 production at 5 ug/mL after 24 hrs. Type of data set: functional, cell-based. In outline:
(§3)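 AGS gastric adenocarcinoma cells were grown in F-12K with 10% FBS. They were seeded at 1 × 10⁵/mL for 24 h, preincubated 1 h with compound at 5 or 0.5 µg/mL, then exposed to H. pylori.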

A further data set deals with Pichia kudriavzevii. The data set can be described thus: Antifungal activity against Candida krusei after 24 hrs by broth microdilution method. It is filed as functional. An outline of the steps:
as §1

A further data set concerns Citrobacter freundii. The data set can be described thus: Antibacterial activity against Citrobacter freundii after 18 to 22 hrs by broth microdilution method. Type of data set: functional. An outline of the steps:
as §2

The next data set concerns Klebsiella pneumoniae. Kind of data set: Antibacterial activity against Klebsiella pneumoniae after 18 to 22 hrs by broth microdilution method. It is filed as functional. In outline: as §2
In data set [4] the test system is AGS. Kind of data set: Antiinflammatory activity in human AGS cells assessed as inhibition of IL-8 production at 0.5 ug/mL after 24 hrs. Type of data set: functional, cell-based. An outline of the steps: as §3
Data set [5] deals with Staphylococcus epidermidis. Kind of data set: Antibacterial activity against Staphylococcus epidermidis after 18 to 22 hrs by broth microdilution method. It is filed as functional. An outline of the steps: as §2
A further data set deals with Klebsiella aerogenes. Kind of data set: Antibacterial activity against Enterobacter aerogenes after 18 to 22 hrs by broth microdilution method. Type of data set: functional. In outline: as §2
In a further data set the test system is Enterococcus faecalis. The data set can be described thus: Antibacterial activity against Streptococcus faecalis after 18 to 22 hrs by broth microdilution method. Type of data set: functional. An outline of the steps:
as §2

Calls of active or inactive are those of the source. The rule behind the calls is not given here. A value given as a limit tells only on which side of the number the result lay.

Consider `CCOC(=O)c1ccc(NC(=O)c2cc3ccc(OC)cc3oc2=O)cc1`, for which the MIC (in [Candida] sake; against Staphylococcus aureus; with Escherichia coli; in [2]; in the data set with Klebsiella oxytoca; against Proteus vulgaris) was greater than 128 µg/mL each time. In addition, the minimum inhibitory concentration (MIC) in the data set on Candida albicans, in the data set with Staphylococcus hominis, against Enterobacter, in the data set on Pichia kudriavzevii, in the data set on Citrobacter freundii and with Klebsiella pneumoniae was greater than 128 µg/mL throughout. Besides, the MIC (in data set [5]; in the data set on Klebsiella aerogenes; against Enterococcus faecalis) was greater than 128 µg/mL throughout. The solubility result in data set [1] was “Insoluble”. The inhibition result in the data set with AGS [3] and in the data set with AGS [4] was “inactive” each time.

In the case of `Cc1ccc2oc(=O)c(C(=O)Nc3ccc(C(=O)O)cc3)cc2c1`, the minimal inhibitory concentration (MIC) (in [Candida] sake; against Staphylococcus aureus; against Escherichia coli; in [2]; with Klebsiella oxytoca; against Proteus vulgaris) was greater than 128 µg/mL each time. For the same compound, the minimal inhibitory concentration (MIC) in the data set with Candida albicans, against Staphylococcus hominis, in the data set with Enterobacter, in the data set with Pichia kudriavzevii, against Citrobacter freundii and against Klebsiella pneumoniae was greater than 128 µg/mL throughout. Also, the MIC (in data set [5]; in the data set with Klebsiella aerogenes; with Enterococcus faecalis) was greater than 128 µg/mL in each case. Besides, the solubility entry in data set [1] is listed as “Insoluble”. Further, the inhibition entry with AGS [3] and with AGS [4] was “inactive” in each case.
